From ChEMBL document CHEMBL1140517, “Synthesis, antifungal and antimycobacterial activities of new bis-imidazole derivatives, and prediction of their binding to P450(14DM) by molecular docking and MM/PBSA method” (2007) come the findings set out here.

In brackets after ≈: the same amount, converted by molar mass.

Common to all, as to assay type: functional
For assay [1], the system named is Candida albicans. In words: Antimicrobial activity against Candida albicans 3038 after 24 hrs. A digest of the protocol:
(§1)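 Broth MIC against clinical Candida isolates (C. albicans 3038 and C. glabrata 123). Compounds were taken from 4 mg/mL DMSO stock solutions (stock, not final concentration). Miconazole and amphotericin B served as reference compounds. Each MIC was determined twice in duplicate experiments and read after 24 h and 48 h of incubation.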

Assay [2] has as its system Nakaseomyces glabratus. The experiment in a line: Antimicrobial activity against Candida glabrata 123 after 24 hrs. A digest of the protocol:
as §1

The subject of assay [3] is Nakaseomyces glabratus. In words: Antimicrobial activity against Candida glabrata 123 after 48 hrs. In a few lines:
as §1

Assay [4] relates to Candida albicans. In words: Antimicrobial activity against Candida albicans 3038 after 48 hrs. A digest of the protocol:
as §1

Assay [5] deals with Mycobacterium tuberculosis. In words: Antimicrobial activity against Mycobacterium tuberculosis H37Rv after 24 hrs.
The test system of assay [6] is Mycobacterium tuberculosis. The experiment in a line: Antimicrobial activity against Mycobacterium tuberculosis H37Rv assessed per disk after 24 hrs.

As to `C[C@@H]1[C@H](O)[C@@H](C)/C=C/C=C/C=C/C=C/C=C/C=C/C=C/[C@H](O[C@@H]2O[C@H](C)[C@@H](O)[C@H](N)[C@@H]2O)C[C@@H]2O[C@](O)(C[C@@H](O)C[C@@H](O)[C@H](O)CC[C@@H](O)C[C@@H](O)CC(=O)O[C@H]1C)C[C@H](O)[C@H]2C(=O)O` [AMPHOTERICIN B], the MIC in the assay on Candida albicans [1] worked out at 1 µg/mL (≈ 1.08 µM); with Nakaseomyces glabratus [2], 0.5 µg/mL (≈ 0.541 µM); in the assay on Nakaseomyces glabratus [3], 2 µg/mL (≈ 2.16 µM); against Candida albicans [4] it was 2 µg/mL (≈ 2.16 µM).
As for `O=C(c1ccc(Br)s1)C(Cn1ccnc1)Cn1ccnc1`, the MIC in assay [5] is 16 µg/mL (≈ 43.8 µM); in the assay with Candida albicans [1], 64 µg/mL (≈ 175 µM); in the assay on Nakaseomyces glabratus [2], 64 µg/mL (≈ 175 µM); against Nakaseomyces glabratus [3], 128 µg/mL (≈ 350 µM); against Candida albicans [4], 64 µg/mL (≈ 175 µM).
`O=C(c1ccc(F)cc1)C(Cn1ccnc1)Cn1ccnc1`: the MIC in assay [5] came to 16 µg/mL (≈ 53.6 µM); in the assay on Candida albicans [1] it was 64 µg/mL (≈ 215 µM); in the assay on Nakaseomyces glabratus [2], 128 µg/mL (≈ 429 µM); in the assay with Nakaseomyces glabratus [3], 128 µg/mL (≈ 429 µM); against Candida albicans [4], 128 µg/mL (≈ 429 µM).
On to `O=C(c1ccc([N+](=O)[O-])cc1)C(Cn1ccnc1)Cn1ccnc1`, for which the MIC is 64 µg/mL (≈ 197 µM) in assay [5]; 128 µg/mL (≈ 393 µM) in the assay on Candida albicans [1]; 128 µg/mL (≈ 393 µM) against Nakaseomyces glabratus [2]; above 128 µg/mL against Nakaseomyces glabratus [3]; above 128 µg/mL in the assay on Candida albicans [4].
Regarding `O=C(c1cccs1)C(Cn1ccnc1)Cn1ccnc1`, the MIC in assay [5] was determined as 16 µg/mL (≈ 55.9 µM); in the assay with Candida albicans [1], 128 µg/mL (≈ 447 µM); in the assay on Nakaseomyces glabratus [2], 128 µg/mL (≈ 447 µM); with Nakaseomyces glabratus [3] it was 128 µg/mL (≈ 447 µM); with Candida albicans [4], 128 µg/mL (≈ 447 µM).
Consider `Clc1ccc(COC(Cn2ccnc2)c2ccc(Cl)cc2Cl)c(Cl)c1` (stereo not drawn) [MICONAZOLE], for which the MIC in the assay on Candida albicans [1] came to 2.5 µg/mL (≈ 6.01 µM); in the assay with Nakaseomyces glabratus [2], 1.25 µg/mL (≈ 3 µM); in the assay with Nakaseomyces glabratus [3], 2.5 µg/mL (≈ 6.01 µM); against Candida albicans [4], 5 µg/mL (≈ 12 µM).
For `O=C(c1ccc(Cl)cc1)C(Cn1ccnc1)Cn1ccnc1`, the MIC in assay [5] amounted to 16 µg/mL (≈ 50.8 µM); with Candida albicans [1], 16 µg/mL (≈ 50.8 µM); in the assay on Nakaseomyces glabratus [2], 32 µg/mL (≈ 102 µM); against Nakaseomyces glabratus [3] it was 64 µg/mL (≈ 203 µM); in the assay on Candida albicans [4], 32 µg/mL (≈ 102 µM).
The compound `CO[C@H]1/C=C/O[C@@]2(C)Oc3c(C)c(O)c4c(O)c(c(/C=N/N5CCN(C)CC5)c(O)c4c3C2=O)NC(=O)/C(C)=C\C=C\[C@H](C)[C@H](O)[C@@H](C)[C@@H](O)[C@@H](C)[C@H](OC(C)=O)[C@@H]1C` [RIFAMPIN] showed an MIC in assay [6] of 1 mg.
Turning to `O=C(c1ccc(-c2ccccc2)cc1)C(Cn1ccnc1)Cn1ccnc1`, the MIC in assay [5] turned out to be 8 µg/mL (≈ 22.4 µM); with Candida albicans [1], 2 µg/mL (≈ 5.61 µM); with Nakaseomyces glabratus [2], 4 µg/mL (≈ 11.2 µM); against Nakaseomyces glabratus [3], 8 µg/mL (≈ 22.4 µM); with Candida albicans [4], 4 µg/mL (≈ 11.2 µM).
Take `O=C(c1ccc(Cl)s1)C(Cn1ccnc1)Cn1ccnc1`: the MIC worked out at 16 µg/mL (≈ 49.9 µM) in assay [5]; 64 µg/mL (≈ 199 µM) in the assay on Candida albicans [1]; 64 µg/mL (≈ 199 µM) against Nakaseomyces glabratus [2]; 128 µg/mL (≈ 399 µM) against Nakaseomyces glabratus [3]; 64 µg/mL (≈ 199 µM) with Candida albicans [4].
As for `Cc1ccc(C(=O)C(Cn2ccnc2)Cn2ccnc2)cc1`, the MIC in assay [5] came to 8 µg/mL (≈ 27.2 µM); with Candida albicans [1], 64 µg/mL (≈ 217 µM); in the assay on Nakaseomyces glabratus [2] it was 128 µg/mL (≈ 435 µM); against Nakaseomyces glabratus [3], 128 µg/mL (≈ 435 µM); in the assay with Candida albicans [4], 128 µg/mL (≈ 435 µM).
With `O=C(c1ccccc1)C(Cn1ccnc1)Cn1ccnc1`, the MIC in assay [5] turned out to be 16 µg/mL (≈ 57.1 µM); against Candida albicans [1] it was 64 µg/mL (≈ 228 µM); against Nakaseomyces glabratus [2], 128 µg/mL (≈ 457 µM); against Nakaseomyces glabratus [3], 128 µg/mL (≈ 457 µM); against Candida albicans [4] it was 64 µg/mL (≈ 228 µM).
On to `COc1ccc(C(=O)C(Cn2ccnc2)Cn2ccnc2)cc1`, for which the MIC was found to be 16 µg/mL (≈ 51.6 µM) in assay [5]; 64 µg/mL (≈ 206 µM) with Candida albicans [1]; 128 µg/mL (≈ 412 µM) in the assay with Nakaseomyces glabratus [2]; 128 µg/mL (≈ 412 µM) in the assay with Nakaseomyces glabratus [3]; 128 µg/mL (≈ 412 µM) against Candida albicans [4].
For `OC(c1ccc(Br)cc1)C(Cn1ccnc1)Cn1ccnc1` (stereo not drawn), the MIC in assay [5] was 8 µg/mL (≈ 22.1 µM); in the assay with Candida albicans [1] it was 128 µg/mL (≈ 354 µM); against Nakaseomyces glabratus [2] it was 128 µg/mL (≈ 354 µM); in the assay on Candida albicans [4], above 128 µg/mL.
As to `COc1ccc(C(O)C(Cn2ccnc2)Cn2ccnc2)cc1` (stereo not drawn), the MIC was 64 µg/mL (≈ 205 µM) in assay [5]; 128 µg/mL (≈ 410 µM) against Candida albicans [1]; 128 µg/mL (≈ 410 µM) with Nakaseomyces glabratus [2]; above 128 µg/mL in the assay on Nakaseomyces glabratus [3]; above 128 µg/mL with Candida albicans [4].
On to `O=C(c1ccc(Br)cc1)C(Cn1ccnc1)Cn1ccnc1`, for which the MIC in assay [5] amounted to 16 µg/mL (≈ 44.5 µM); in the assay with Candida albicans [1] it was 16 µg/mL (≈ 44.5 µM); in the assay on Nakaseomyces glabratus [2], 32 µg/mL (≈ 89.1 µM); against Nakaseomyces glabratus [3], 64 µg/mL (≈ 178 µM); against Candida albicans [4] it was 32 µg/mL (≈ 89.1 µM).
